Experimental data gathered from unrelated publications.
Compare with care: the assays were run in different laboratories.
Read-out: cell growth or viability

With `COC[C@H](NC(=O)c1ccn(S(C)(=O)=O)c1)C(=O)Nc1nc(-c2cccc(N3C[C@@H](C)O[C@@H](C)C3)n2)cs1` the IC50 was 0.119 µM (HCC515; ATP luminescence; 7 days).
`CCOc1ccc(Nc2c3c(nc4ccccc24)CCC3)cc1` gave an IC50 of 18.1 µM (HEK293; resazurin; 72 h).
With `O=C(Nc1ccc(F)cc1)Nc1nc2cc(-c3ccc4ncn(CC(=O)N5CCOCC5)c(=O)c4c3)ccc2s1` the IC50 was greater than 20 µM (NCI-H1975; MTT; 72 h).
`CCCCn1cnc2ccc(-c3ccc(NC(=O)Nc4ccc(C(F)(F)F)cc4)nc3)cc2c1=O` has an IC50 of 6.85 µM (NCI-H1975; CCK-8; 72 h).
`Nc1ccn([C@@H]2O[C@H](CO)[C@@H](O)C2(F)F)c(=O)n1` has an IC50 of 17.4 µg/mL (HEK293; MTT; 48 h).
`CCC(=O)Nc1nc2cc(-c3ccc4ncn(Cc5ccccc5)c(=O)c4c3)ccc2s1` gave an IC50 of greater than 20 µM (NCI-H1975; MTT; 72 h).
The IC50 of `CC(C)(C)c1cnc(CSc2cnc(NC(=O)C3CCN(C(=O)CCCCCCCN4Cc5cc6c(cc5C4)C(=O)N(C4CCC(=O)NC4=O)C6=O)CC3)s2)o1` (centres unmarked) is reported as 0.0754 µM (A673; MTT).
`O=C(Nc1cccc(F)c1)Nc1nc2cc(-c3ccc4ncn(Cc5ccccc5)c(=O)c4c3)ccc2s1` has an IC50 of greater than 20 µM (NCI-H1975; MTT; 72 h).
`Cc1ncsc1-c1ccc([C@H](C)NC(=O)[C@@H]2C[C@@H](O)CN2C(=O)[C@@H](NC(=O)CN2CCN(c3cc(-c4ccccc4O)nnc3N)CC2)C(C)(C)C)cc1` has an IC50 of 0.182 µM (HCC515; ATP luminescence; 7 days).
For `O=C(Nc1ccc(F)cc1)Nc1nc2cc(-c3ccc4ncn(CCC5CCCCC5)c(=O)c4c3)ccc2s1`, the IC50 was 5.97 µM (NCI-H1975; MTT; 72 h).
The IC50 of `O=C(Nc1ccc(-c2ccc3ncn(Cc4ccc5c(c4)OCO5)c(=O)c3c2)cn1)c1ccccc1` is reported as greater than 10 µM (NCI-H1975; CCK-8; 72 h).
`O=C(Nc1ccc(F)cc1)Nc1nc2cc(-c3ccc4ncn(CCN5CCOCC5)c(=O)c4c3)ccc2s1` has an IC50 of 4.31 µM (NCI-H1975; MTT; 72 h).
The IC50 of `Cc1cccc(NC(=O)Nc2ccc(-c3ccc4ncn(Cc5ccccc5)c(=O)c4c3)cn2)c1` is reported as greater than 10 µM (NCI-H1975; CCK-8; 72 h).
`CN1CCC(NC2CCc3[nH]c4c(C(N)=O)ccc(-c5ccccc5Cl)c4c3C2)CC1` (centres unmarked) gave an IC50 of 0.0257 µM (Pfeiffer; 96 h).
For `CCCCC(=O)Nc1ccc(-c2ccc3ncn(CCC)c(=O)c3c2)cc1`, the IC50 was 9.81 µM (NCI-H1975; CCK-8; 72 h).
`O=C(Nc1ccc(C(F)(F)F)cc1)Nc1nc2cc(-c3ccc4ncn(CCN5CCOCC5)c(=O)c4c3)ccc2s1` gave an IC50 of 1.77 µM (NCI-H1975; MTT; 72 h).
`CCCCn1cnc2ccc(-c3ccc(NC(=O)NCCC)nc3)cc2c1=O` gave an IC50 of 8.75 µM (NCI-H1975; CCK-8; 72 h).
`Nc1cccc2c1C(=O)N(C1CCC(=O)NC1=O)C2=O` (centres unmarked) gave an IC50 of greater than 20 µM (TMD8; CCK-8; 7 days).
`CCCCC(=O)Nc1ccc(-c2ccc3ncn(CCC)c(=O)c3c2)c(C)n1` has an IC50 of 5.44 µM (NCI-H1975; CCK-8; 72 h).
`CN(C)C(=O)c1cc2cnc(Nc3ccc(-c4ccc5c(=O)cc(N6CCOCC6)oc5c4)cc3)nc2n1C1CCCC1` gave an IC50 of 0.55 µM (HEK293; ATP luminescence; 72 h).
